In ChEMBL document CHEMBL1148066, “Binding of quinolizidine alkaloids to nicotinic and muscarinic acetylcholine receptors” (J Nat Prod, 1994):

Experiments:
[1] = Displacement of [3H]nicotin from nicotinic ACh receptor
Procedure, shortened: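 Porcine brain membranes (sucrose/K+-phosphate pH 7.0/EDTA homogenate, 100,000 g pellet) incubated with 3H-nicotine and alkaloids (0.5 nM–10 mM) for 40 min at 20°; 1 mM nicotine defines nonspecific binding. Rapid filtration on BSA-presoaked glass fiber filters, saline washes, scintillation counting; triplicates. IC50 = concentration displacing 50% of specific binding.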

[2] = Displacement of [3H]quinuclidinyl benzilate from muscarinic ACh receptor
Procedure, shortened: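 Porcine brain membranes (500 µg protein; 10 mM K+-phosphate pH 7.0, 1 mM EDTA) incubated with 3H-QNB and alkaloids (0.5 nM–10 mM) for 1 h at 20°; atropine blank for nonspecific binding. Stopped with ice-cold 0.9% NaCl, rapid glass-fiber filtration, three washes, scintillation counting; triplicates. IC50 = concentration displacing 50% of specific binding.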

Row | SMILES | IC50 [1] [µM] | IC50 [2] [µM]
1 | O=C1CCC[C@@H]2[C@H]3C[C@@H](CN12)[C@@H]1C[C@H](O)CCN1C3 | 490 | 140
2 | C=CC[C@@H]1NC[C@@H]2C[C@H]1CN1C(=O)CCC[C@H]21 [ANGUSTIFOLINE] | > 500 | 25
3 | O=C1[C@H](O)CC[C@@H]2[C@H]3C[C@@H](CN12)[C@@H]1CCCCN1C3 | 190 | 74
4 | O=C1CCC[C@@H]2[C@H]3C[C@@H](CN12)[C@@H]1CCCCN1C3 [LUPANINE] | 5 | 114
5 | O=C1C=CN2C[C@@H]3C[C@@H](CN4CCCC[C@@H]34)[C@H]2C1 [MULTIFLORINE] | > 500 | 47
6 | C=CC[C@H]1NC[C@H]2C[C@@H]1[C@H]1CC(=O)C=CN1C2 [ALBINE] | 193 | 33
7 | C=CCCN1C[C@H]2C[C@@H](C1)[C@H]1CCCC(=O)N1C2 [TETRAHYDRORHOMBIFOLINE] | 310 | 129
8 | O=C1[C@H]2C[C@@H](CN3CCCC[C@@H]23)[C@H]2CCCCN12 | 155 | 118
9 | CN1C[C@@H]2C[C@H](C1)c1cccc(=O)n1C2 | 0.05 | 417
10 | O=c1cccc2n1C[C@@H]1CNC[C@H]2C1 [CYTISINICLINE] | 0.14 | 400
11 | OC[C@@H]1CCCN2CCCC[C@H]12 [LUPININE] | > 500 | 190
12 | O=c1cccc2n1C[C@H]1C[C@@H]2CN2CCCC[C@H]12 [ANAGYRINE] | 2100 | 132
13 | C1CCN2C[C@@H]3C[C@@H](CN4CCCC[C@@H]34)[C@H]2C1 [SPARTEINE] | 331 | 21
